PfGluPho inh – PfG6PD enzyme inhibitors, primary screen, biochemical, fluorescence intensity, uHTS; inhibition, % at 20 µM; actives 0.78% (n = 350,000); glucose-6-phosphate dehydrogenase-6-phosphogluconolactonase (Plasmodium falciparum 3D7); PfGluPho enzyme, NADPH resazurin-diaphorase fluorescence;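 active = inhibition reaching at least a set limit at 20 µM in the primary screen, cut at about 59% in these data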
Granule exo inh – LAMP-1 surface exposure blockers, TALL-104 cells – cell-based, flow cytometry, MLPCN library, primary screen; actives 0.66% (n = 360,000); AID 651702, 2012; inhibition, % at 10 µM; TALL-104 LAMP-1 surface exposure; cells stimulated with thapsigargin and PMA;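 active = inhibition above about 55%, limit read from the data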
ABHD5 PLIN5 PPI – ABHD5-PLIN5 interaction inhibitors, primary screen, cell lysate, split luciferase complementation, luminescence | Perilipin-5 (Homo sapiens) + 1-acylglycerol-3-phosphate O-acyltransferase ABHD5 (Homo … | Split G. princeps luciferase complementation, 4 h | inhibition, % at 4 µM | actives 0.78% (n = 360,000);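 active = inhibition above the mean inhibition across every tested compound plus 3 SD, cut at about 22% in these data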
HKDC1 inhibitor – HKDC1 hexokinase inhibitors, primary screen, biochemical, fluorescence, uHTS | Q2TB90 | recombinant HKDC1, G6PDH/diaphorase resazurin coupled fluorescence | inhibition, % at 20 µM | actives 0.16% (n = 340,000) | AID 493160, 2011;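 active = inhibition above about 35% when tested at 20 µM, limit read from the data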
Target sequence (Q2TB90 whole entry, looked up): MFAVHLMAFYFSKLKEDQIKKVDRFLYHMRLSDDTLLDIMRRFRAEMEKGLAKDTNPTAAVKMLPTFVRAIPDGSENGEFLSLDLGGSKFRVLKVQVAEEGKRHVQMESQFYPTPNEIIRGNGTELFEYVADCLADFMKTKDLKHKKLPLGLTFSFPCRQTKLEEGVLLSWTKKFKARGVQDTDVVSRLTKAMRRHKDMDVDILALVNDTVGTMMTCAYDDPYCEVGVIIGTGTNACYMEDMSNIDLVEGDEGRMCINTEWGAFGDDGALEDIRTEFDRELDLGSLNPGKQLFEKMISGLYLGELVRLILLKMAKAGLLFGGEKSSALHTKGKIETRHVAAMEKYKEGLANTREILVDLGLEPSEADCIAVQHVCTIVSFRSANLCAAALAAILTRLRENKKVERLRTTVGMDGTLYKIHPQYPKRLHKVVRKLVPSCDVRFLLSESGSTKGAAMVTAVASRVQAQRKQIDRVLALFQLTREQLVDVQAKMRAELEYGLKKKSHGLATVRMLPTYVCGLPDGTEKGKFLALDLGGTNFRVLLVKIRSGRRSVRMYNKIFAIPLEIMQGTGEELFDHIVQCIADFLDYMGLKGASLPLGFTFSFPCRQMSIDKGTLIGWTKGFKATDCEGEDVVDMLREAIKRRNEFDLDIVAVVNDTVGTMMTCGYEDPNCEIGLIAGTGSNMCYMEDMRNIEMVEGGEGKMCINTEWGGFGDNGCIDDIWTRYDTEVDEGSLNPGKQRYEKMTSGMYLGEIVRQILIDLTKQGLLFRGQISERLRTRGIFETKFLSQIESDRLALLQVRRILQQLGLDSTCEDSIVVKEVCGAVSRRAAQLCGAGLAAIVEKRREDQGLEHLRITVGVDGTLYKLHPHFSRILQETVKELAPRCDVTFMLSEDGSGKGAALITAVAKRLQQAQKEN
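Test system: Recombinant HKDC1 (HK5) hexokinase enzyme, produced in-house | Input: HKDC1 at 5 µg/mL | Buffer or medium: Tris pH 8.0 buffer with MgCl2, Tween-20, BSA, BME | Schedule: 90 min reaction incubation at room temperature, dark | Technique: Resazurin-to-resorufin fluorescence via G6PDH and diaphorase coupling, 525/613 nm | Controls: DMSO wells with and without enzyme mix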
PfGluPho conf – PfG6PD inhibitors, hit retest, confirmation, biochemical, fluorescence intensity, single concentration. shares compounds with PfGluPho inh. recombinant PfGluPho, NADPH-diaphorase-resazurin fluorescence. inhibition, % at 20 µM. actives 34% (n = 2,400). AID 504753, 2011;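 active = inhibition of at least 50% at 20 µM in any single replicate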
Diaphorase 10uM – diaphorase inhibitors and chemical oxidizers, confirmation, counter-screen for P. falciparum G6PD inhibitor project, biochemical, fluorescence intensity, 10 µM NADPH; shares compounds with PfGluPho inh; diaphorase-coupled resazurin reduction, NADPH 10 uM; inhibition, % at 20 µM; actives 39% (n = 820); AID 504862, 2011;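 active = average inhibition reaching 50% or more with the compound at 20 µM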;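 also: resorufin red fluorescence formed as diaphorase reduces resazurin using NADPH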
Diaphorase 30uM – diaphorase inhibitors and chemical oxidizers, confirmation, counter-screen for P. falciparum G6PD inhibitor project, biochemical, fluorescence intensity, 30 µM NADPH; shares compounds with PfGluPho inh; Diaphorase/resazurin coupled assay, resorufin fluorescence; inhibition, % at 20 µM; actives 29% (n = 820);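 active = inhibition averaging 50% or more, tested at 20 µM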
ABHD5 PLIN5 conf – ABHD5-PLIN5 interaction inhibitors, confirmation, biochemical, luminescence. shares compounds with ABHD5 PLIN5 PPI. actives 67% (n = 2,200). inhibition, % at 4 µM. AID 651612, 2012; in the data active = inhibition above about 23%
HNF4 split-luc – HNF4 dimerization inhibitors, counter-screen for ABHD5-PLIN5 interaction inhibitor project, biochemical, split-luciferase complementation, luminescence; actives 77% (n = 2,200); shares compounds with ABHD5 PLIN5 PPI; inhibition, % at 4 µM;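 active = mean inhibition across replicate wells exceeding the computed hit threshold, cut at about 13% in these data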;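 also: light from luciferase halves that rejoin when HNF4 fusion proteins dimerize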
Of the large screens only hits and unclear results are named; the others gave an inactive call (follow-up assays come after a bar, where shown). Hits are enriched below; roughly 2.2% of the tested compounds scored in any of these assays.

COc1ccccc1C(=O)NNC(=O)c1ccccc1[N+](=O)[O-]	none
Cc1ccc(/C=C/C(=O)N2CC(=O)Nc3ccccc32)o1	PfGluPho inh 72, ABHD5 PLIN5 PPI 25 | PfGluPho conf inactive | ABHD5 PLIN5 conf inactive | HNF4 split-luc 30
O=C(CC(=O)c1cc(Cl)ccc1O)c1ccccc1	none
O=C(NCCCO)c1ccc2nc(-c3ccco3)c(-c3ccco3)nc2c1	PfGluPho inh 75, ABHD5 PLIN5 PPI 25 | PfGluPho conf inactive | ABHD5 PLIN5 conf 67 | HNF4 split-luc 68
CCOc1ccc(-c2nc(CCl)cs2)cc1OC	none
CNc1ccc(Br)cc(C(=O)/C=C/c2cccc(OC)c2OC)c1=O	none
C[C@@H]1Cc2c(O)c(O)cc(O)c2C(=O)O1	none
Cc1ccc(S(=O)(=O)c2ccc(C)cc2)cc1	none
COc1ccc(N2CCN(c3ncnc4scc(-c5ccccc5)c34)CC2)cc1	none
CCN(CC)C(=O)c1c(NC(=O)c2ccccc2)sc(C)c1C	none
CC1(C)Cc2c(C#N)c(NCC3CCCO3)nc(-c3ccco3)c2CO1 (stereo not given)	none
CC1=CC(C)(C)Nc2ccc(OC(=O)CN3C(=O)c4cccc5cccc(c45)C3=O)cc21	PfGluPho inh 91, ABHD5 PLIN5 PPI 32 | PfGluPho conf 85 | Diaphorase 10uM inactive | Diaphorase 30uM inactive | ABHD5 PLIN5 conf 71 | HNF4 split-luc inactive
O=C1C=CC2=C3c4cc(O)c(O)cc4CC3(O)COC2=C1O (stereo not given)	PfGluPho inh 81, ABHD5 PLIN5 PPI 28 | PfGluPho conf 68 | Diaphorase 10uM inactive | Diaphorase 30uM inactive | ABHD5 PLIN5 conf 64 | HNF4 split-luc 33
Cc1cccnc1NC1(C(F)(F)F)N=C2SCCN2C1=O (stereo not given)	none
Cc1ccc(/C=C/C(=O)NCC2COc3ccccc3O2)o1 (stereo not given)	PfGluPho inh 63, ABHD5 PLIN5 PPI 24 | PfGluPho conf 48 | Diaphorase 10uM inactive | Diaphorase 30uM inactive | ABHD5 PLIN5 conf 49 | HNF4 split-luc 63
CC(C)c1ccc(NC(=O)CSc2n[nH]c(=O)n2-c2cccnc2)cc1	none
CC1=CC(C)(C)Nc2ccc(OC(=O)CN3C(=O)c4ccccc4C3=O)cc21	PfGluPho inh 75, ABHD5 PLIN5 PPI 66 | PfGluPho conf inactive | ABHD5 PLIN5 conf 86 | HNF4 split-luc 79
CC1(C(=O)NS(=O)(=O)c2ccccc2OC(F)(F)F)CCN1C(=O)c1ccco1 (stereo not given)	none (no result: PfGluPho inh, HKDC1 inhibitor)
Cc1nnc(Sc2cc(NCCO)c([N+](=O)[O-])c3nonc23)s1	PfGluPho inh 86, ABHD5 PLIN5 PPI 50 | PfGluPho conf 68 | Diaphorase 10uM inactive | Diaphorase 30uM inactive | ABHD5 PLIN5 conf 52 | HNF4 split-luc 114
Cc1ccc(S(=O)(=O)C=CS(=O)(=O)c2ccc(C)cc2)cc1	PfGluPho inh 113, ABHD5 PLIN5 PPI 37 (no result: HKDC1 inhibitor) | PfGluPho conf 93 | Diaphorase 10uM inactive | Diaphorase 30uM inactive | ABHD5 PLIN5 conf 68 | HNF4 split-luc 108
O=C1C=CC(=O)N1c1ccc2c(c1)Cc1cc(F)ccc1-2	PfGluPho inh 84, ABHD5 PLIN5 PPI 26 | PfGluPho conf inactive | ABHD5 PLIN5 conf 42 | HNF4 split-luc 71
O=C1C(=C(c2ccccc2)N2CCOCC2)Cc2ccccc21	PfGluPho inh 66, ABHD5 PLIN5 PPI 82 (no result: HKDC1 inhibitor) | PfGluPho conf inactive | ABHD5 PLIN5 conf 97 | HNF4 split-luc 95
OC1CCCCC1	none
O=C(Nc1ccccc1)c1ccc2nc(-c3ccco3)c(-c3ccco3)nc2c1	PfGluPho inh 61, ABHD5 PLIN5 PPI 30 | PfGluPho conf inactive | ABHD5 PLIN5 conf 49 | HNF4 split-luc 32
CC1=NOC(=O)/C1=C\c1ccc(-c2ccccc2Br)o1	PfGluPho inh 95, Granule exo inh 92, ABHD5 PLIN5 PPI 43 | PfGluPho conf 51 | Diaphorase 10uM inactive | Diaphorase 30uM inactive | ABHD5 PLIN5 conf 93 | HNF4 split-luc 95
CC(=O)Nc1ccc2c(c1)Cc1cc(N3C(=O)C=CC3=O)ccc1-2	PfGluPho inh 111, ABHD5 PLIN5 PPI 35 | PfGluPho conf 100 | Diaphorase 10uM inactive | Diaphorase 30uM inactive | ABHD5 PLIN5 conf 45 | HNF4 split-luc 104
CCN(CC)CC(C)(C)C(=O)/C=C/c1ccc(/C=C/C(=O)C(C)(C)CN(CC)CC)cc1	PfGluPho inh 64, ABHD5 PLIN5 PPI 95 | PfGluPho conf inactive | ABHD5 PLIN5 conf 101 | HNF4 split-luc 107
COCCCn1c(=NC(=O)c2ccccc2)c(C#N)cc2c(=O)n3cccc(C)c3nc21	none
COc1ccc(CC2=CC(=O)c3ccccc3C2=O)cc1	PfGluPho inh 85, ABHD5 PLIN5 PPI 85 | PfGluPho conf inactive | ABHD5 PLIN5 conf 100 | HNF4 split-luc 108
CCOc1ccc(/C=C/[N+](=O)[O-])c2ccccc12	PfGluPho inh 64, Granule exo inh 102, ABHD5 PLIN5 PPI 79 | PfGluPho conf inactive | ABHD5 PLIN5 conf 103 | HNF4 split-luc 108
CCCCC1C(=O)N(c2ccccc2)N(c2ccc(O)cc2)C1=O (stereo not given)	PfGluPho inh 78, ABHD5 PLIN5 PPI 97 | PfGluPho conf 54 | Diaphorase 10uM inactive | Diaphorase 30uM inactive | ABHD5 PLIN5 conf 82 | HNF4 split-luc 100
CCCCn1c(N)c(N(CC(C)C)C(=O)C2CC(=O)N(c3ccc(CC)cc3)C2)c(=O)[nH]c1=O (stereo not given)	none
O=C(c1sc2cc(Cl)ccc2c1Cl)N1CCN(CCc2ccccn2)CC1	none
Cc1ccc(/C=C/C(=O)NC2CCCCCCC2)o1	PfGluPho inh 81, Granule exo inh 58, ABHD5 PLIN5 PPI 50 | PfGluPho conf 52 | Diaphorase 10uM inactive | Diaphorase 30uM inactive | ABHD5 PLIN5 conf 55 | HNF4 split-luc 71
C[C@@H]1CN(S(=O)C(C)(C)C)[C@H](CCO)/C1=C\CCO (stereo not given in full)	none

Assay outcomes as filed in PubChem.
